Results from ChEMBL document CHEMBL1932990, “Synthesis and antifungal activity of 6,7-bis(arylthio)-quinazoline-5,8-diones and furo[2,3-f]quinazolin-5-ols” (2012).
Converted amounts (≈) assume the structure as drawn.

What was measured:
Assay type in all cases: functional
Candida albicans = test: Antifungal activity against Candida albicans Berkout KCCM 50235 after 1 day by twofold broth dilution method; conditions: Berkout KCCM 50235, 24 h
Outline: (§1)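 Two-fold broth dilution in modified Sabouraud dextrose broth. Inoculum about 1 × 10⁵ cells/mL. Test agents at final concentrations from 0.2 to 50.0. Incubated at 37 °C, and MIC read after 1 day. Fluconazole and 5-fluorocytosine served as standard agents.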

Candida tropicalis = test: Antifungal activity against Candida tropicalis Berkout KCCM 50662 after 1 day by twofold broth dilution method; conditions: Berkout KCCM 50662, 24 h; outline: as §1
Pichia kudriavzevii = test: Antifungal activity against Candida krusei Berkout KCCM 11655 after 1 day by twofold broth dilution method; conditions: Berkout KCCM 11655, 24 h; outline: as §1
Cryptococcus neoformans = test: Antifungal activity against Cryptococcus neoformans KCCM 50564 after 1 day by twofold broth dilution method; conditions: KCCM 50564, 24 h; outline: as §1
Aspergillus niger = test: Antifungal activity against Aspergillus niger KCTC 1231 after 2 days by twofold broth dilution method; conditions: KCTC 1231, 48 h
Outline: (§2)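 Two-fold broth dilution in modified Sabouraud dextrose broth. Inoculum about 1 × 10⁵ cells/mL. Test agents at final concentrations from 0.2 to 50.0. Incubated at 37 °C, and MIC read after 2 days. Fluconazole and 5-fluorocytosine served as standard agents.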

Aspergillus flavus = test: Antifungal activity against Aspergillus flavus KCCM 11899 after 2 days by twofold broth dilution method; conditions: KCCM 11899, 48 h; outline: as §2

SMILES | MIC (Candida albicans) | MIC (Candida tropicalis) | MIC (Pichia kudriavzevii) | MIC (Cryptococcus neoformans) | MIC (Aspergillus niger) | MIC (Aspergillus flavus)
CCOC(=O)c1c(N)oc2c1c(Sc1ccc(OC)cc1)c(O)c1ncncc12 | 12.5 µg/mL (≈ 30.4 µM) | 25 µg/mL (≈ 60.8 µM) | 50 µg/mL (≈ 122 µM) | 12.5 µg/mL (≈ 30.4 µM) | 12.5 µg/mL (≈ 30.4 µM) | 12.5 µg/mL (≈ 30.4 µM)
CCOC(=O)c1c(N)oc2c1c(Sc1ccc(C)cc1)c(O)c1ncncc12 | 3.2 µg/mL (≈ 8.09 µM) | 6.3 µg/mL (≈ 15.9 µM) | 6.3 µg/mL (≈ 15.9 µM) | 3.2 µg/mL (≈ 8.09 µM) | 6.3 µg/mL (≈ 15.9 µM) | 6.3 µg/mL (≈ 15.9 µM)
CCOC(=O)c1c(N)oc2c1c(Sc1ccc(Cl)cc1)c(O)c1ncncc12 | 25 µg/mL (≈ 60.1 µM) | 50 µg/mL (≈ 120 µM) | 50 µg/mL (≈ 120 µM) | 6.3 µg/mL (≈ 15.1 µM) | 3.2 µg/mL (≈ 7.69 µM) | 6.3 µg/mL (≈ 15.1 µM)
CCOC(=O)c1c(N)oc2c1c(Sc1ccc(Br)cc1)c(O)c1ncncc12 | 12.5 µg/mL (≈ 27.2 µM) | 25 µg/mL (≈ 54.3 µM) | 25 µg/mL (≈ 54.3 µM) | 3.2 µg/mL (≈ 6.95 µM) | 6.3 µg/mL (≈ 13.7 µM) | 50 µg/mL (≈ 109 µM)
CCOC(=O)c1c(N)oc2c1c(Sc1ccc(F)c(F)c1)c(O)c1ncncc12 | 3.2 µg/mL (≈ 7.67 µM) | 3.2 µg/mL (≈ 7.67 µM) | 6.3 µg/mL (≈ 15.1 µM) | 6.3 µg/mL (≈ 15.1 µM) | 12.5 µg/mL (≈ 29.9 µM) | 3.2 µg/mL (≈ 7.67 µM)
CCOC(=O)c1c(N)oc2c1c(Sc1ccc(F)cc1)c(O)c1ncncc12 | 6.3 µg/mL (≈ 15.8 µM) | 3.2 µg/mL (≈ 8.01 µM) | 6.3 µg/mL (≈ 15.8 µM) | 3.2 µg/mL (≈ 8.01 µM) | 50 µg/mL (≈ 125 µM) | 12.5 µg/mL (≈ 31.3 µM)
CCOC(=O)c1c(N)oc2c1c(Sc1cccc(Cl)c1)c(O)c1ncncc12 | 50 µg/mL (≈ 120 µM) | 25 µg/mL (≈ 60.1 µM) | 50 µg/mL (≈ 120 µM) | 12.5 µg/mL (≈ 30.1 µM) | 25 µg/mL (≈ 60.1 µM) | 12.5 µg/mL (≈ 30.1 µM)
CCOC(=O)c1c(N)oc2c1c(SCC)c(O)c1ncncc12 | 50 µg/mL (≈ 150 µM) | 25 µg/mL (≈ 75 µM) | 25 µg/mL (≈ 75 µM) | 12.5 µg/mL (≈ 37.5 µM) | 3.2 µg/mL (≈ 9.6 µM) | 6.3 µg/mL (≈ 18.9 µM)
O=C1C(Sc2ccc(F)cc2)=C(Sc2ccc(F)cc2)C(=O)c2ncncc21 | 1.6 µg/mL (≈ 3.88 µM) | 6.3 µg/mL (≈ 15.3 µM) | 12.5 µg/mL (≈ 30.3 µM) | 1.6 µg/mL (≈ 3.88 µM) | 3.2 µg/mL (≈ 7.76 µM) | 3.2 µg/mL (≈ 7.76 µM)
COc1ccc(SC2=C(Sc3ccc(OC)cc3)C(=O)c3ncncc3C2=O)cc1 | 25 µg/mL (≈ 57.3 µM) | 25 µg/mL (≈ 57.3 µM) | 3.2 µg/mL (≈ 7.33 µM) | 6.3 µg/mL (≈ 14.4 µM) | 3.2 µg/mL (≈ 7.33 µM) | 0.8 µg/mL (≈ 1.83 µM)
O=C1C(Sc2ccc(Cl)cc2)=C(Sc2ccc(Cl)cc2)C(=O)c2ncncc21 | 6.3 µg/mL (≈ 14.1 µM) | 12.5 µg/mL (≈ 28.1 µM) | 3.2 µg/mL (≈ 7.19 µM) | 6.3 µg/mL (≈ 14.1 µM) | 1.6 µg/mL (≈ 3.59 µM) | 3.2 µg/mL (≈ 7.19 µM)
O=C1C(Sc2ccc(Br)cc2)=C(Sc2ccc(Br)cc2)C(=O)c2ncncc21 | 6.3 µg/mL (≈ 11.8 µM) | 50 µg/mL (≈ 93.6 µM) | 6.3 µg/mL (≈ 11.8 µM) | 12.5 µg/mL (≈ 23.4 µM) | 3.2 µg/mL (≈ 5.99 µM) | 6.3 µg/mL (≈ 11.8 µM)
Cc1ccc(SC2=C(Sc3ccc(C)cc3)C(=O)c3ncncc3C2=O)cc1 | 12.5 µg/mL (≈ 30.9 µM) | 6.3 µg/mL (≈ 15.6 µM) | 6.3 µg/mL (≈ 15.6 µM) | 50 µg/mL (≈ 124 µM) | 3.2 µg/mL (≈ 7.91 µM) | 3.2 µg/mL (≈ 7.91 µM)
Cc1ccc(SC2=C(Sc3ccc(C)c(C)c3)C(=O)c3ncncc3C2=O)cc1C | 12.5 µg/mL (≈ 28.9 µM) | 12.5 µg/mL (≈ 28.9 µM) | 12.5 µg/mL (≈ 28.9 µM) | 3.2 µg/mL (≈ 7.4 µM) | 25 µg/mL (≈ 57.8 µM) | 12.5 µg/mL (≈ 28.9 µM)
O=C1C(Sc2cccc(F)c2)=C(Sc2cccc(F)c2)C(=O)c2ncncc21 | 6.3 µg/mL (≈ 15.3 µM) | 25 µg/mL (≈ 60.6 µM) | 12.5 µg/mL (≈ 30.3 µM) | 1.6 µg/mL (≈ 3.88 µM) | 25 µg/mL (≈ 60.6 µM) | 25 µg/mL (≈ 60.6 µM)
Cc1cccc(SC2=C(Sc3cccc(C)c3)C(=O)c3ncncc3C2=O)c1 | 3.2 µg/mL (≈ 7.91 µM) | 12.5 µg/mL (≈ 30.9 µM) | 25 µg/mL (≈ 61.8 µM) | 0.8 µg/mL (≈ 1.98 µM) | 1.6 µg/mL (≈ 3.96 µM) | 6.3 µg/mL (≈ 15.6 µM)
O=C1C(Sc2ccccc2)=C(Sc2ccccc2)C(=O)c2ncncc21 | 6.3 µg/mL (≈ 16.7 µM) | 6.3 µg/mL (≈ 16.7 µM) | 6.3 µg/mL (≈ 16.7 µM) | 25 µg/mL (≈ 66.4 µM) | 6.3 µg/mL (≈ 16.7 µM) | 3.2 µg/mL (≈ 8.5 µM)
O=C1C(Sc2ccc(F)c(F)c2)=C(Sc2ccc(F)c(F)c2)C(=O)c2ncncc21 | 12.5 µg/mL (≈ 27.9 µM) | 6.3 µg/mL (≈ 14 µM) | 12.5 µg/mL (≈ 27.9 µM) | 6.3 µg/mL (≈ 14 µM) | 12.5 µg/mL (≈ 27.9 µM) | 1.6 µg/mL (≈ 3.57 µM)
O=C1C(Sc2ccc(F)cc2F)=C(Sc2ccc(F)cc2F)C(=O)c2ncncc21 | 6.3 µg/mL (≈ 14 µM) | 6.3 µg/mL (≈ 14 µM) | 12.5 µg/mL (≈ 27.9 µM) | 1.6 µg/mL (≈ 3.57 µM) | 12.5 µg/mL (≈ 27.9 µM) | 6.3 µg/mL (≈ 14 µM)
O=C1C(Sc2ccccc2F)=C(Sc2ccccc2F)C(=O)c2ncncc21 | 6.3 µg/mL (≈ 15.3 µM) | 6.3 µg/mL (≈ 15.3 µM) | 12.5 µg/mL (≈ 30.3 µM) | 1.6 µg/mL (≈ 3.88 µM) | 12.5 µg/mL (≈ 30.3 µM) | 12.5 µg/mL (≈ 30.3 µM)
O=C1C(Sc2ccc(O)cc2)=C(Sc2ccc(O)cc2)C(=O)c2ncncc21 | 3.2 µg/mL (≈ 7.83 µM) | 3.2 µg/mL (≈ 7.83 µM) | 25 µg/mL (≈ 61.2 µM) | 12.5 µg/mL (≈ 30.6 µM) | 25 µg/mL (≈ 61.2 µM) | 12.5 µg/mL (≈ 30.6 µM)
CCSC1=C(SCC)C(=O)c2ncncc2C1=O | 12.5 µg/mL (≈ 44.6 µM) | 12.5 µg/mL (≈ 44.6 µM) | 6.3 µg/mL (≈ 22.5 µM) | 6.3 µg/mL (≈ 22.5 µM) | 3.2 µg/mL (≈ 11.4 µM) | 6.3 µg/mL (≈ 22.5 µM)
O=C1C(SCCO)=C(SCCO)C(=O)c2ncncc21 | 25 µg/mL (≈ 80 µM) | > 50 µg/mL | 12.5 µg/mL (≈ 40 µM) | 6.3 µg/mL (≈ 20.2 µM) | 25 µg/mL (≈ 80 µM) | 25 µg/mL (≈ 80 µM)
COc1ccc(OC)c2ncncc12 | > 50 µg/mL | > 50 µg/mL | 50 µg/mL (≈ 263 µM) | 50 µg/mL (≈ 263 µM) | 25 µg/mL (≈ 131 µM) | 50 µg/mL (≈ 263 µM)
OC(Cn1cncn1)(Cn1cncn1)c1ccc(F)cc1F [FLUCONAZOLE] | 50 µg/mL (≈ 163 µM) | 6.3 µg/mL (≈ 20.6 µM) | 25 µg/mL (≈ 81.6 µM) | 6.3 µg/mL (≈ 20.6 µM) | 25 µg/mL (≈ 81.6 µM) | 25 µg/mL (≈ 81.6 µM)
Nc1nc(=O)[nH]cc1F [FLUCYTOSINE] | 3.2 µg/mL (≈ 24.8 µM) | 3.2 µg/mL (≈ 24.8 µM) | 6.3 µg/mL (≈ 48.8 µM) | 12.5 µg/mL (≈ 96.8 µM) | 6.3 µg/mL (≈ 48.8 µM) | 6.3 µg/mL (≈ 48.8 µM)
